Source: PubChem
H69AR growth 86K = blocks growth of human H69AR lung tumor cells. actives 6% (n = 85,000). H69AR lung tumor viability, ATP luminescence, 72 h; active compounds read low. viability, % at 10 µM;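 active means viability at or below 40%; inactive means viability above 40%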;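 further: multidrug resistant small cell line overexpressing MRP-1 efflux transporter; 100% = mean luminescence of untreated control wells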
bCat KO growth = beta-catenin-lacking colon tumor cell growth suppression; HCT116 beta-catenin knockout viability, CellTiter-Glo, 60 h; active compounds read low; actives 1.5% (n = 140,000); viability, % at 10 µM;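 active means viability at or under a set limit, the compound median less 4 SD, cut at about 6% in these data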;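 further: 0% = Hyamine 1622 control at 20 µM and 100% = untreated cell control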
PTEN del growth = growth suppressors of cells with PTEN tumor suppressor deletion | AID 827 | viability, % at 10 µM | HCT116 PTEN-null viability, CellTiter-Glo, 60 h; active compounds read low | actives 1.2% (n = 140,000);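 active means viability at or below a set limit, 4 SD under the median of all tested compounds, cut at about 3.7% in these data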;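 further: PTEN knockout HCT116 line with beta catenin targeted HCT116 as companion control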
Lung fibro prol = blocks proliferation of human lung fibroblasts; AID 719; LL 47 human lung fibroblast viability, ATP luminescence; active compounds read low; viability, % at 10 µM; actives 1.1% (n = 85,000);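 active means viability at or below 50% in the single dose screen; inactive means viability above 50%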;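 further: compound exposure lasted 72 h before the ATP readout; 100% = median luminescence of untreated cell-only wells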
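material = human LL 47 lung fibroblast cells | dosing = compounds added from tenfold dosing solution, 0.1% DMSO final | timing = overnight cell rest, 72 h compound treatment at 37 °C | measured by = CellTiter-Glo luminescence measuring cellular ATP | evaluation = % viability versus median cells-only luminescence | control set = cell-only wells, no compound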
HUVEC inhibit = blocks proliferation of human endothelial cells. HUVEC proliferation, CellTiter-Glo luminescence, 72 h; active compounds read low. viability, % at 10 µM (by protocol). actives 1.1% (n = 86,000);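 active means viability at or below 30%; inactive means viability above 30%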;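 further: 100% = median luminescence of DMSO-only cell control wells on each plate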
* = called active by the depositor; x = no result given. The full list was thinned out, with hits kept by preference.

SMILES	H69AR growth 86K	bCat KO growth	PTEN del growth	Lung fibro prol	HUVEC inhibit
O=C1CSC(c2cn(-c3ccccc3)nc2-c2cc3ccccc3oc2=O)N1Cc1ccccc1 (configuration not stated)	24*	55	46	100	77
O=C(NCc1ccccn1)c1ccc(CNS(=O)(=O)c2ccc(F)cc2)cc1	x	84	90	x	x
N/C(=N\OC(=O)c1cc(Cl)ccc1Cl)c1ccccn1	x	77	76	x	x
CCOC(=O)C1CCN(c2nc(-c3ccccc3)nc3c2oc2ccccc23)CC1	63	95	86	97	85
Cc1[nH]n(-c2ccc([N+](=O)[O-])cc2)c(=O)c1N=Nc1nc2ccccc2s1	35*	x	x	x	41
COc1ccc2c3c(cccc13)N(C)N=C2C	x	58	62	x	x
Cc1cccc(Nc2nc(NCc3ccco3)c3ccccc3n2)c1	x	1.8*	1.8*	x	x
CCOC(=O)c1c2c(n(C)c1C)C(=O)C(=O)c1ccc(Br)cc1-2	1.6*	x	x	3.0*	3.3*
COC(=O)[C@H](CCSC)NC(=O)NCc1ccc(S(N)(=O)=O)cc1	1.9*	105	104	99	90
Cc1cc(C)c(S(=O)(=O)N2CCC(C(=O)NCc3ccc(Cl)cc3Cl)CC2)c(C)c1	100	75	80	95	83
CCOC(=O)c1c(NC(=O)CSc2nc3ccccc3c(=O)n2-c2ccccc2)sc(C(C)=O)c1C	x	69	80	x	x
CCOc1ccccc1-n1c(CN2CCN(C(=O)c3ccco3)CC2)nc2ccccc2c1=O	63	3.6*	2.5*	15*	52
CCOc1ccc(-c2nnc3sc(-c4c(OC)cccc4OC)nn23)cc1	35*	x	x	74	73
O=C1C(C=Nc2ccccc2)=C(O)c2ccccc21	63	91	86	102	80
CN(C)S(=O)(=O)n1cnc2ccccc21	95	104	106	101	90
Cc1cccc(NC(=O)CCSc2nnc(Cc3ccccc3)o2)c1	x	99	93	x	x
COC(=O)c1ccccc1NC(=O)c1cc(-c2cccs2)on1	11*	17	10	90	25*
O=C(/C=C/c1ccco1)NC(=S)Nc1cc(-c2nc3ccccc3s2)ccc1Cl	x	2.6*	1.6*	x	x
COc1ccc(C(=O)CSc2nnc(CN3CCCCC3)n2-c2ccc(F)cc2)cc1	x	82	82	x	x
COc1ccccc1C(=O)N1CCN(c2cccc(C(F)(F)F)c2)CC1	15*	19	25	63	63
Cn1c(=O)c2c(nc(NCCCN3CCOCC3)n2Cc2ccc(Cl)cc2)n(C)c1=O	92	x	x	104	95
CCOC(=O)/C(=N/Nc1ccccc1)c1csc(Nc2ccccc2)n1	11*	15	24	92	81
O=C1c2cccc3cccc(c23)C(=O)N1CCN1CCN(CC(O)COCc2ccc(Cl)cc2)CC1 (configuration not stated)	x	3.1*	2.7*	x	x
COC(=O)c1cc(-c2ccc(Br)cc2)on1	105	105	101	100	93
Fc1ccc(Oc2ncccn2)c(F)c1	x	98	91	x	x
SMILES	H69AR growth 86K	bCat KO growth	PTEN del growth	Lung fibro prol	HUVEC inhibit
CC1c2[nH]c3ccccc3c2CCN1C(=O)Nc1ccccc1 (configuration not stated)	25*	36	32	99	82
COc1ccc(CCNC(=O)c2cnn(-c3ccc(C)c(C)c3)c2NC(=O)c2ccco2)cc1OC	78	92	99	107	95
O=[N+]([O-])c1ccc(Oc2c(F)c(F)nc(N3CCCC3)c2F)cc1	x	80	80	x	x
Cc1cccc(-c2cc3nc4c(c(N5CCC6(CC5)OCCO6)n3n2)CCCC4)c1	31*	x	x	88	84
CCc1c(C)nc(N)n2c(SCC(=O)N3CCCC(C)C3)nnc12 (configuration not stated)	99	96	100	94	88
N=c1cc(C2(O)CCCCC2)n2c(nc3ccccc32)s1	6.8*	60	76	96	65
CCOC(=O)c1sc(NC(=O)c2ccccc2)cc1C	x	78	65	x	x
CN1CCN(S(=O)(=O)c2ccc(Sc3nnnn3-c3ccccc3)c([N+](=O)[O-])c2)CC1	x	5.4*	3.2*	x	x
COc1ccc(N2CCN(Cc3nc(N)nc(Nc4ccc(C)c(Cl)c4)n3)CC2)cc1	23*	0.8*	1.4*	98	64
CCCCC(=O)Nc1sc2c(c1C(=O)OCC)CCC(C=O)=C2Cl	x	1.4*	1.1*	x	x
CCOC(=O)C1=C(CSc2nc3c(cc2C#N)CN(C)CC3)OC(N)=C(C#N)C1c1ccc(Cl)cc1 (configuration not stated)	36*	81	90	103	88
